# Reference: PubChem BioAssay AID624368 (Broad Institute, 2012)
# Activity calls are given as the source filed them.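 How the source made its calls: active means viability drop with AC50 at most twice the sample's highest valid dose; inconclusive means flat curve with moderate loss, or a poor fit; inactive means the rest.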
# Test system: A375 viability, CellTiter-Glo ATP luminescence, 24 h
# Assay: A375 melanoma cell proliferation, dose response, counter-screen for MITF inhibitor project, CellTiter-Glo luminescence, dry powder, set 5 (AID 624368)
# Settings: not given
# Summary of the method: (§1)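 Signal: ATP luminescence, CellTiter-Glo | System: MITF-independent A375 melanoma cells | Amount: 3000 cells per well | Incubation: 24 h compound exposure, 37 °C | Medium: Phenol red-free DMEM, 10% FBS | Compound: Pinned multi-dose series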
row,SMILES,AC50
1,COC1=C(NS(=O)(=O)c2cccs2)C(=O)c2ccccc2C1=O,> 70 µM (inactive)
2,C[C@@H](NC1=C(Nc2ccccc2)C(=O)c2ccccc2C1=O)c1ccccc1,> 70 µM (inactive)
3,COC1=C(NS(=O)(=O)c2ccccc2)C(=O)c2ccccc2C1=O,> 70 µM (inactive)
4,NC1=C(NC(=O)c2ccccc2)C(=O)c2ccccc2C1=O,> 70 µM (inactive)
5,O=C1C(NS(=O)(=O)c2cccs2)=C(c2ccccc2)C(=O)c2ccccc21,> 70 µM (inactive)
6,O=C1C(NS(=O)(=O)c2ccc(Br)s2)=C(N2CCCCC2)C(=O)c2ccccc21,> 70 µM (inactive)
7,O=C1C(Nc2ccccc2)=C(N2CCCCC2)C(=O)c2ccccc21,> 70 µM (inactive)
8,NC1=C(NS(=O)(=O)c2cccs2)C(=O)c2ccccc2C1=O,> 70 µM (inactive)
9,CCN1CCN(C2=C(NC(=O)c3ccc(Br)cc3)C(=O)c3ccccc3C2=O)CC1,28 µM
10,COc1ccc(S(=O)(=O)N(C(C)=O)c2ccc(OC(C)=O)c3ccccc23)cc1[N+](=O)[O-],> 70 µM (inactive)
11,O=C1C=C(NS(=O)(=O)c2cccs2)C(=O)c2ccccc21,> 70 µM (inactive)
12,O=C1C(Nc2ccccc2)=C(N2CCOCC2)C(=O)c2ccccc21,> 70 µM (inactive)
13,O=C1C(NS(=O)(=O)c2ccc(Br)s2)=C(N2CCSCC2)C(=O)c2ccccc21,> 70 µM (inactive)
14,O=C(NC1=C(N2CCCCC2)C(=O)c2ccccc2C1=O)c1ccc(Br)cc1,> 70 µM (inactive)
15,CC1CCN(CC(CS(=O)(=O)c2ccc([N+](=O)[O-])cc2)N2CCC(C)CC2)CC1 (configuration not stated),> 70 µM (inactive)
16,O=C(NC1=C(c2ccccc2)C(=O)c2ccccc2C1=O)c1ccco1,29.1 µM
17,CCN(CC)CCNC1=C(Nc2ccccc2)C(=O)c2ccccc2C1=O,> 70 µM (inactive)
18,NC1=C(NS(=O)(=O)c2ccc(Br)cc2)C(=O)c2ccccc2C1=O,> 70 µM (inactive)
19,Cc1nc2ccccc2n1/N=C/c1ccc([N+](=O)[O-])s1,> 70 µM (inactive)
20,CC(=O)N(C)C1=C(N2CCN(C)CC2)C(=O)c2ccccc2C1=O,24.3 µM
21,O=C(NC1=C(N2CCSCC2)C(=O)c2ccccc2C1=O)c1ccc(Br)cc1,> 70 µM (inactive)
22,C=CCNC1=C(N(C)C(C)=O)C(=O)c2ccccc2C1=O,23 µM

row,SMILES,AC50
1,NC1=C(NS(=O)(=O)c2ccccc2)C(=O)c2ccccc2C1=O,> 70 µM (inactive)
2,O=C1C(NS(=O)(=O)c2ccc(Br)s2)=C(N2CCOCC2)C(=O)c2ccccc21,> 70 µM (inactive)
3,CN1CCN(C2=C(NS(=O)(=O)c3ccc(Br)s3)C(=O)c3ccccc3C2=O)CC1,> 70 µM (inactive)
4,O=C1C(NS(=O)(=O)c2cccs2)=C(N2CCCCC2)C(=O)c2ccccc21,> 70 µM (inactive)
5,NC1=CC(=O)c2ccccc2C1=O,> 70 µM (inactive)
6,CCN1CCN(C2=C(NS(=O)(=O)c3ccc(Br)s3)C(=O)c3ccccc3C2=O)CC1,> 70 µM (inactive)
7,O=C1C(NS(=O)(=O)c2ccccc2)=C(c2ccccc2)C(=O)c2ccccc21,> 70 µM (inactive)
8,O=C(CNc1cccc2ccccc12)N/N=C/c1ccc([N+](=O)[O-])o1,> 70 µM (inactive)
9,CCN(CC)CCCNC1=C(Nc2ccccc2)C(=O)c2ccccc2C1=O,> 70 µM (inactive)
10,O=C1C(Nc2ccccc2)=C(c2ccccc2)C(=O)c2ccccc21,> 70 µM (inactive)
11,O=C1C=C(Nc2ccccc2)C(=O)c2ccccc21,> 70 µM (inactive)
12,O=C1C(Nc2ccccc2)=C(N2CCSCC2)C(=O)c2ccccc21,> 70 µM (inactive)
13,O=C1C=C(NS(=O)(=O)c2ccccc2)C(=O)c2ccccc21,> 70 µM (inactive)
14,COC1=C(NS(=O)(=O)c2ccc(Br)cc2)C(=O)c2ccccc2C1=O,> 70 µM (inactive)
15,Cc1ccc(C(=O)NC2=C(c3ccccc3)C(=O)c3ccccc3C2=O)o1,32 µM
16,CN1CCN(C2=C(NC(=O)c3ccc(Br)cc3)C(=O)c3ccccc3C2=O)CC1,32.2 µM
17,COC1=C(Nc2ccccc2)C(=O)c2ccccc2C1=O,> 70 µM (inactive)
18,NC1=C(c2ccccc2)C(=O)c2ccccc2C1=O,> 70 µM (inactive)
19,O=C(NC1=C(N2CCOCC2)C(=O)c2ccccc2C1=O)c1ccc(Br)cc1,> 70 µM (inactive)
20,CN1CCN(C2=C(Nc3ccccc3)C(=O)c3ccccc3C2=O)CC1,> 70 µM (inactive)
21,C=CCNC1=C(Cl)C(=O)c2ccccc2C1=O,> 70 µM (inactive)
22,C=CCNC1=C(Nc2ccccc2)C(=O)c2ccccc2C1=O,> 70 µM (inactive)

# Test system: not listed separately
# Assay: as above
# Settings: A375 viability, CellTiter-Glo ATP luminescence, 24 h; at 35 µM (top of the series)
# Summary of the method: as §1
row,SMILES,"activity change, negative = cytotoxicity"
1,NC1=C(NS(=O)(=O)c2ccc(Br)s2)C(=O)c2ccccc2C1=O,3.75% (inactive)
2,O=C1C(NS(=O)(=O)c2ccccc2)=C(N2CCOCC2)C(=O)c2ccccc21,-1.41% (inactive)
3,NC1=C(c2ccc(OC(F)(F)F)cc2)C(=O)c2ccccc2C1=O,-3.65% (inactive)
4,O=C1C(NS(=O)(=O)c2ccccc2)=C(N2CCCCC2)C(=O)c2ccccc21,0.773% (inactive)
5,CNC1=CC(=O)c2ccccc2C1=O,3.5% (inactive)
6,O=C1C(Nc2ccccc2)=C(NS(=O)(=O)c2ccccc2[N+](=O)[O-])C(=O)c2ccccc21,-2.72% (inactive)
7,CCN1CCN(C2=C(NS(=O)(=O)c3ccc(Br)cc3)C(=O)c3ccccc3C2=O)CC1,8.86% (inactive)
8,O=C1C=C(NS(=O)(=O)c2ccc(Br)cc2)C(=O)c2ccccc21,2.29% (inactive)
